The values below come from ChEMBL document CHEMBL3272012, “5-(Tetradecyloxy)-2-furancarboxylic acid and related hypolipidemic fatty acid-like alkyloxyarylcarboxylic acids” (J Med Chem, 1977).

The subject of data set [1] is Rattus norvegicus. Briefly: Hypolipidemic activity in Wistar rat assessed as reduction in plasma triglyceride level at 439 umol/kg/day administered through diet for 10 days. Format: functional. To be noted: 240 h. In outline:
(§1)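 Young male Wistar rats (initial weight 170-190 g), groups of six, fed compound mixed into Purina Lab Chow ad libitum for 4 or 10 days; daily dose calculated from food consumption and body weight. Bled by cardiac puncture; plasma cholesterol and triglycerides by automated procedures; percent reduction versus simultaneous untreated controls, Student's t test.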

Data set [2] concerns Rattus norvegicus. Briefly: Hypolipidemic activity in Wistar rat assessed as reduction in plasma cholesterol level at 439 umol/kg/day administered through diet for 10 days. To be noted: 240 h. It counts as functional. The procedure, abridged:
(§2)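 Young male Wistar rats, 170-190 g initial weight, groups of six, given compound mixed thoroughly into Purina Lab Chow ad libitum for 4 or 10 days as stated. Daily dose calculated from food consumption and body weight. Bled by cardiac puncture at end of treatment; plasma cholesterol measured by automated procedure. Expressed as percent reduction versus simultaneous untreated control group; Student's t test.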

Data set [3] relates to Rattus norvegicus. The data set can be described thus: Hypolipidemic activity in Wistar rat assessed as reduction in plasma triglyceride level at 461 umol/kg/day administered through diet for 4 days. It counts as functional. The note with it: 96 h.
Data set [4] concerns Rattus norvegicus. Briefly: Hypolipidemic activity in Wistar rat assessed as reduction in plasma triglyceride level at 392 umol/kg/day administered through diet for 10 days. Format: functional. To be noted: 240 h. In outline: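 Young male Wistar rats (170-190 g initial weight), groups of six, fed test compound mixed into Purina Lab Chow ad libitum; daily dose calculated from food consumption and body weight. Bled by cardiac puncture at end of treatment; plasma triglycerides measured by automated procedure. Results given as percent reduction versus a simultaneous untreated control group, with significance by Student's t test.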

For data set [5], the system named is Rattus norvegicus. Briefly: Hypolipidemic activity in Wistar rat assessed as reduction in plasma cholesterol level at 461 umol/kg/day administered through diet for 4 days. It counts as functional. The note with it: 96 h. In outline:
as §2

The test system of data set [6] is Rattus norvegicus. Briefly: Hypolipidemic activity in Wistar rat assessed as reduction in plasma cholesterol level at 392 umol/kg/day administered through diet for 10 days. The note with it: 240 h. Format: functional. In outline: (§3)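 Young male Wistar rats, 170-190 g at start, in groups of six, given compound mixed into Purina Lab Chow ad libitum for 4 or 10 days as stated. Daily dose was calculated from food consumption and body weight. Plasma was taken by cardiac puncture at the end and cholesterol measured by automated procedure. Results are % reduction versus a concurrent untreated control group, with Student's t test.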

In data set [7] the test system is Rattus norvegicus. Briefly: Increase in liver weight in Wistar rat at 439 umol/kg/day administered through diet for 10 days. Format: ADME, organism-based. The note with it: in vivo, po, 240 h. The procedure, abridged: (§4)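 Male Wistar rats (170-190 g initial), groups of six, dosed via diet ad libitum for 4 or 10 days, daily dose from food consumption. Liver wet weight measured, expressed as g/100 g final body weight, compared with untreated controls run simultaneously.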

In data set [8] the test system is Rattus norvegicus. The data set can be described thus: Increase in cholesterol level in Wistar rat liver at 461 umol/kg/day administered through diet for 4 days. Format: ADME, organism-based. The note with it: in vivo, po, 96 h.
For data set [9], the system named is Rattus norvegicus. Briefly: Increase in cholesterol level in Wistar rat liver at 392 umol/kg/day administered through diet for 10 days. It counts as ADME, organism-based. To be noted: in vivo, po, 240 h.
Data set [10] concerns Rattus norvegicus. The data set can be described thus: Increase in cholesterol level in Wistar rat liver at 439 umol/kg/day administered through diet for 10 days. It counts as ADME, organism-based. The note with it: in vivo, po, 240 h.
For data set [11], the system named is Rattus norvegicus. Briefly: Increase in liver weight in Wistar rat at 461 umol/kg/day administered through diet for 4 days. It counts as ADME, organism-based. The note with it: in vivo, po, 96 h.
In data set [12] the test system is Rattus norvegicus. Briefly: Increase in liver weight in Wistar rat at 392 umol/kg/day administered through diet for 10 days. It counts as ADME, organism-based. The note with it: in vivo, po, 240 h.
Data set [13] has as its system Rattus norvegicus. The data set can be described thus: Hypolipidemic activity in Wistar rat assessed as reduction in plasma triglyceride level at 462 umol/kg/day administered through diet for 10 days. It counts as functional. The note with it: 240 h.
Data set [14] deals with Rattus norvegicus. The data set can be described thus: Hypolipidemic activity in Wistar rat assessed as reduction in plasma triglyceride level at 453 umol/kg/day administered through diet for 4 days. It counts as functional. To be noted: 96 h.
Data set [15] has as its system Rattus norvegicus. The data set can be described thus: Hypolipidemic activity in Wistar rat assessed as reduction in plasma cholesterol level at 462 umol/kg/day administered through diet for 10 days. It counts as functional. The note with it: 240 h. In outline:
as §2

In data set [16] the test system is Rattus norvegicus. The data set can be described thus: Hypolipidemic activity in Wistar rat assessed as reduction in plasma cholesterol level at 453 umol/kg/day administered through diet for 4 days. Format: functional. To be noted: 96 h. In outline:
as §2

In data set [17] the test system is Rattus norvegicus. The data set can be described thus: Increase in cholesterol level in Wistar rat liver at 462 umol/kg/day administered through diet for 10 days. To be noted: in vivo, po, 240 h. It counts as ADME, organism-based.
In data set [18] the test system is Rattus norvegicus. Briefly: Increase in liver weight in Wistar rat at 462 umol/kg/day administered through diet for 10 days. It counts as ADME, organism-based. The note with it: in vivo, po, 240 h.
For data set [19], the system named is Rattus norvegicus. The data set can be described thus: Increase in liver weight in Wistar rat at 453 umol/kg/day administered through diet for 4 days. It counts as ADME, organism-based. To be noted: in vivo, po, 96 h.
The test system of data set [20] is Rattus norvegicus. The data set can be described thus: Hypolipidemic activity in Wistar rat assessed as reduction in plasma cholesterol level at 439 umol/kg/day administered through diet for 4 days. Format: functional. To be noted: 96 h. In outline:
as §2

The test system of data set [21] is Rattus norvegicus. Briefly: Hypolipidemic activity in Wistar rat assessed as reduction in plasma cholesterol level at 419 umol/kg/day administered through diet for 10 days. It counts as functional. To be noted: 240 h. The procedure, abridged: as §2
For data set [22], the system named is Rattus norvegicus. The data set can be described thus: Hypolipidemic activity in Wistar rat assessed as reduction in plasma cholesterol level at 417 umol/kg/day administered through diet for 10 days. It counts as functional. To be noted: 240 h. In outline: as §3
The subject of data set [23] is Rattus norvegicus. The data set can be described thus: Hypolipidemic activity in Wistar rat assessed as reduction in plasma triglyceride level at 439 umol/kg/day administered through diet for 4 days. Format: functional. The note with it: 96 h. In outline: as §1
In data set [24] the test system is Rattus norvegicus. Briefly: Hypolipidemic activity in Wistar rat assessed as reduction in plasma triglyceride level at 419 umol/kg/day administered through diet for 10 days. To be noted: 240 h. It counts as functional. In outline:
as §1

The test system of data set [25] is Rattus norvegicus. Briefly: Hypolipidemic activity in Wistar rat assessed as reduction in plasma triglyceride level at 417 umol/kg/day administered through diet for 10 days. Format: functional. To be noted: 240 h.
The test system of data set [26] is Rattus norvegicus. Briefly: Increase in cholesterol level in Wistar rat liver at 439 umol/kg/day administered through diet for 4 days. It counts as ADME, organism-based. The note with it: in vivo, po, 96 h.
For data set [27], the system named is Rattus norvegicus. Briefly: Increase in cholesterol level in Wistar rat liver at 419 umol/kg/day administered through diet for 10 days. Format: ADME, organism-based. The note with it: in vivo, po, 240 h. The procedure, abridged:
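Male Wistar rats (170-190 g), six per group, given compound by admixture to lab chow ad libitum for 4 or 10 days, dose derived from food intake. Liver cholesterol determined by automated procedure, expressed as mg/g wet tissue, compared with an untreated control group by Student's t test.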

Data set [28] concerns Rattus norvegicus. Briefly: Increase in cholesterol level in Wistar rat liver at 417 umol/kg/day administered through diet for 10 days. It counts as ADME, organism-based. To be noted: in vivo, po, 240 h.
Data set [29] concerns Rattus norvegicus. The data set can be described thus: Increase in liver weight in Wistar rat at 439 umol/kg/day administered through diet for 4 days. Format: ADME, organism-based. The note with it: in vivo, po, 96 h. The procedure, abridged: as §4
The test system of data set [30] is Rattus norvegicus. Briefly: Increase in liver weight in Wistar rat at 419 umol/kg/day administered through diet for 10 days. The note with it: in vivo, po, 240 h. It counts as ADME, organism-based. The procedure, abridged: as §4
Data set [31] deals with Rattus norvegicus. The data set can be described thus: Increase in liver weight in Wistar rat at 417 umol/kg/day administered through diet for 10 days. The note with it: in vivo, po, 240 h. It counts as ADME, organism-based.

As for `CCCCCCCCCCCCCCOc1ccc(C(=O)OCC)cc1`, the figures for the inhibition in vivo at 439 µmol/kg in [1] and in [2] were 54% and 24%, respectively. Also, the inhibition in vivo at 461 µmol/kg in [3] turned out to be 42%; in data set [5], 23%. Moreover, the figures for the inhibition in vivo at 392 µmol/kg in data set [4] and in [6] were 61% and 33%, respectively. Moreover, the Activity in data set [7] is listed as 10%; in data set [8], 20%; in [9] it was 0%; in data set [10], 3%; in [11], 16%; in [12], 2%.

Turning to `CCCCCCCCCCCCCCOc1cccc(C(=O)OC)c1`, the inhibition in vivo at 462 µmol/kg stood at 59% in data set [13] and 24% in data set [15]. Further, the inhibition in vivo at 453 µmol/kg in data set [14] was 51%; in [16], 0%. Further, the Activity in data set [17] stood at 12%; in data set [18], 0%; in [19], 0%.

Take `CCCCCCCCCCCCCCCOc1ccc(C(=O)OC)cc1`: the inhibition in vivo at 439 µmol/kg in data set [20] was found to be 19%; in [23] it was 46%. In addition, the inhibition in vivo at 419 µmol/kg came out at 20% in [21] and 57% in data set [24]. The inhibition in vivo at 417 µmol/kg was 37% in data set [22] and 73% in data set [25]. Further, the Activity in [26] is on record as 9%; in data set [27] it was 2%; in data set [28], 9%; in data set [29] it was 7%; in data set [30], 15%; in [31] it was 0%.
